Assay results from different studies.
Protocols differ between the studies behind these lines. ≈ marks a conversion by molar mass, not a printed value.

With `C[C@@H](O)[C@H]1C(=O)N2C(C(=O)O)=C(S[C@@H]3CN[C@H](C(=O)N(C)C)C3)[C@H](C)[C@H]12` the MIC was no more than 0.5 µg/mL (Salmonella enterica; microbial growth, broth dilution; clinical isolate).
`O=C1NC(=S)N/C1=C\c1c2ccccc2c(-c2ccc(N(c3ccccc3)c3ccccc3)cc2)c2ccccc12` gave an MBC of greater than 1000 µg/mL (Bacillus cereus; microbial killing, broth dilution; ATCC10876).
`O=c1cc(-c2ccc(O)cc2)oc2cc(O)cc(O)c12` has an inhibition of 82.6% (Helicobacter pylori; microbial growth, broth dilution; 0.98 µg/mL).
`O=C(O)CN1C(=O)/C(=C/c2ccc(-c3ccc(N(c4ccccc4)c4ccccc4)cc3)c3ccccc23)SC1=S` gave an MBC of greater than 1000 µg/mL (Bacillus cereus; microbial killing, broth dilution; ATCC10876).
`O=C(N[C@H](CO)[C@H](O)c1ccc([N+](=O)[O-])cc1)C(Cl)Cl` has an MIC of 2 µg/mL (≈ 6.19 µM) (Salmonella enterica; microbial growth; 20 h, pH 5.5).
With `O=C1NC(=S)S/C1=C\c1c2ccccc2c(-c2ccc(N(c3ccccc3)c3ccccc3)cc2)c2ccccc12` the MBC was greater than 1000 µg/mL (Bacillus cereus; microbial killing, broth dilution; ATCC10876).
`COc1cc(Cc2cnc(N)nc2N)cc(OC)c1OC` gave an MIC of 0.25 µg/mL (≈ 0.861 µM) (Salmonella enterica; microbial growth; F98, TYPHIMURIUM; 20 h, pH 7.2).
`O=C(O)CN1C(=O)/C(=C/c2ccc(-c3ccc(N(c4ccccc4)c4ccccc4)cc3)cc2)NC1=S` gave an MBC of 250 µg/mL (≈ 494 µM) (Bacillus cereus; microbial killing, broth dilution; ATCC10876).
`CC1(C)S[C@@H]2[C@H](NC(=O)[C@H](N)c3ccccc3)C(=O)N2[C@H]1C(=O)O` has an inhibition of 100% (Salmonella enterica; microbial growth, agar dilution; ENTERITIDIS; 26.93 µM).
With `O=C(N/N=C/c1ccc([N+](=O)[O-])o1)c1ccc(O)cc1` the MIC90 was 0.98 µg/mL (≈ 3.56 µM) (Salmonella enterica; microbial growth; ATCC13311 TYPHIMURIUM).
For `COc1cc(-c2cc(=O)c3c(O)cc(O)cc3o2)ccc1O`, the inhibition was 100% (Helicobacter pylori; microbial growth, broth dilution; 62.5 µg/mL).
`CN[C@H](CC(C)C)C(=O)N[C@H]1C(=O)N[C@@H](CC(N)=O)C(=O)N[C@H]2C(=O)N[C@H]3C(=O)N[C@H](C(=O)N[C@H](C(=O)O)c4cc(O)cc(O)c4-c4cc3ccc4O)[C@H](O)c3ccc(c(Cl)c3)Oc3cc2cc(c3O[C@@H]2O[C@H](CO)[C@@H](O)[C@H](O)[C@H]2O[C@H]2C[C@](C)(N)[C@H](O)[C@H](C)O2)Oc2ccc(cc2Cl)[C@H]1O` gave an MIC of 0.98 µg/mL (≈ 0.676 µM) (Bacillus cereus; microbial growth, broth dilution; ATCC10876).
`[H]/N=C(/N)N[C@H]1[C@H](O)[C@@H](O)[C@H](O[C@@H]2O[C@@H](C)[C@](O)(C=O)[C@H]2O[C@@H]2O[C@@H](CO)[C@H](O)[C@@H](O)[C@@H]2NC)[C@@H](N/C(N)=N\[H])[C@@H]1O` gave an MIC of 64 µg/mL (≈ 110 µM) (Salmonella enterica; microbial growth; 20 h, pH 7).
The MBC of `O=C1NC(=S)N/C1=C\c1ccc(-c2ccc(N(c3ccccc3)c3ccccc3)cc2)c2ccccc12` is reported as greater than 1000 µg/mL (Bacillus cereus; microbial killing, broth dilution; ATCC10876).
`CC1(C)S[C@@H]2[C@H](NC(=O)[C@H](N)c3ccccc3)C(=O)N2[C@H]1C(=O)O` has an MIC of 1 µg/mL (≈ 2.86 µM) (Salmonella enterica; microbial growth; ENTERITIDIS; 20 h, pH 5.5).
The MBC of `CO[C@H]1O[C@H](COC(c2ccccc2)(c2ccccc2)c2ccccc2)[C@@H](OC(=O)c2ccc(C(C)(C)C)cc2)[C@H](OC(=O)c2ccc(C(C)(C)C)cc2)[C@H]1OC(=O)c1ccc(C(C)(C)C)cc1` is reported as 8 µg/mL (≈ 8.72 µM) (Bacillus cereus; microbial killing, broth dilution).
For `C=C[C@@]1(C)C=C2CC[C@@H]3[C@](C)(CCC[C@@]3(C)C(=O)O)[C@H]2CC1`, the inhibition was 86.3% (Helicobacter pylori; microbial growth, broth dilution; 15.63 µg/mL).
`O=C(O)c1cn(C2CC2)c2cc(N3CCNCC3)c(F)cc2c1=O` gave an MIC of 0.0156 µg/mL (≈ 0.0471 µM) (Salmonella enterica; microbial growth; ENTERITIDIS; 20 h, pH 7.2).
`O=C1NC(=S)N/C1=C\c1ccc(-c2ccc(N(c3ccccc3)c3ccccc3)cc2)cc1` gave an MIC of greater than 1000 µg/mL (Bacillus cereus; microbial growth, broth dilution; ATCC10876).
With `Cc1cc(NS(=O)(=O)c2ccc(N)cc2)no1` the MIC was 64 µg/mL (≈ 253 µM) (Salmonella enterica; microbial growth; F98, TYPHIMURIUM; 20 h, pH 7.2).
The inhibition of `CC[C@H]1OC(=O)[C@H](C)[C@@H](O[C@H]2C[C@@](C)(OC)[C@@H](O)[C@H](C)O2)[C@H](C)[C@@H](O[C@@H]2O[C@H](C)C[C@H](N(C)C)[C@H]2O)[C@](C)(OC)C[C@@H](C)C(=O)[C@H](C)[C@@H](O)[C@]1(C)O` is reported as 100% (Helicobacter pylori; microbial growth, broth dilution; 62.5 µg/mL).
`CO/N=C(\C(=O)N[C@@H]1C(=O)N2C(C(=O)O)=C(CSC(=O)c3ccco3)CS[C@H]12)c1csc(N)n1` has an MIC of 1 µg/mL (≈ 1.91 µM) (Salmonella enterica; microbial growth; TYPHIMURIUM; 20 h, pH 7.2).
The inhibition of `COC(=O)c1ccc(O)cc1` is reported as 100% (Helicobacter pylori; microbial growth, broth dilution; 15.63 µg/mL).
With `O=C(O)CN1C(=O)/C(=C/c2c3ccccc3c(-c3ccc(N(c4ccccc4)c4ccccc4)cc3)c3ccccc23)NC1=S` the MBC was greater than 1000 µg/mL (Bacillus cereus; microbial killing, broth dilution; ATCC10876).
With `CO/N=C(\C(=O)N[C@@H]1C(=O)N2C(C(=O)O)=C(CSc3nc(=O)c(=O)[nH]n3C)CS[C@H]12)c1csc(N)n1` the MIC was 0.0625 µg/mL (≈ 0.113 µM) (Salmonella enterica; microbial growth; ENTERITIDIS; 20 h, pH 7).
`O=c1cc(-c2ccc(O)c(O)c2)oc2cc(O)cc(O)c12` has an inhibition of 100% (Helicobacter pylori; microbial growth, broth dilution; 31.25 µg/mL).
